High-throughput results from PubChem.
Beta apoptosis: blocks beta cell apoptosis | actives 0.8% (n = 300,000) | protection from apoptosis, % (test concentration not listed) | AID 435005 | INS-1E cytokine-induced death, ATP luminescence, 48 h; percent of positive-control rescue, neutral wells zero;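 active = Every replicate reaches about 75%, or at least half do and their mean reaches it too, limit read from the data; inconclusive = At least half of replicates reach the limit but their mean does not; inactive = Under half of replicates reach the limit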;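 also: 0% = cytokine-treated negative control wells and 100% = positive control rescue; higher means more ATP so stronger rescue from cytokine killing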
UPR XBP1 act: activators of adaptive arm of unfolded protein response (XBP1); CHO-XBP1 luciferase reporter, IRE1-XBP1 UPR activation, luminescence; percent of tunicamycin response, DMSO as zero; AID 463104; actives 0.33% (n = 330,000); activation, % at 20 µM;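 active = versus positive control, 20 µM dose yields 30% or more activation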;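 also: 100% = tunicamycin at 10 µg/mL and 0% = DMSO only wells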
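Signal: luciferase luminescence; Assay system: CHO-XBP1 luciferase reporter cells; Amount: one thousand reporter cells per well; Dosing: 20 µM single concentration, DMSO 1%; Benchmarks: high control tunicamycin 10 µg/mL final, low control DMSO vehicle only; Schedule: 6 h compound exposure at 37 °C, 5% CO2; Evaluation: percent activation relative to tunicamycin reference.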
UPR CHOP act: apoptotic UPR (CHOP) activation; CHO-CHOP luciferase reporter, luminescence; percent of tunicamycin response over DMSO baseline; activation, % at 10 µM; actives 0.34% (n = 330,000); AID 449763;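 active = at 10 µM dose, activation of 40% or more, normalized to positive control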;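 also: 100% = tunicamycin at 10 µg/mL and 0% = DMSO alone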
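Evaluation: % reporter activation, DMSO baseline versus tunicamycin full activation; System: CHO-CHOP luciferase reporter cell line; Input: 500 cells/well; Incubation: 6 h compound treatment, 37 °C; Measured by: Steady-Glo luciferase luminescence; Dosing: one dose, 10 µM in 0.5% DMSO; Buffer or medium: F12 medium, 10% FBS; Benchmarks: positive tunicamycin 10 µg/mL, negative DMSO alone.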
Mdm2 MdmX PPI: human Mdm2/MdmX binding inhibition; O15151+Q00987; SaOS-2 split-luciferase Mdm2/MdmX complementation, luminescence; inhibition, % at 8 µM; actives 3% (n = 330,000); AID 485346;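 active = inhibition of at least 50% at 8 µM in the primary screen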
SKKanGAS inh: blocks kanamycin growth of S. pyogenes SKKanGAS strain | actives 1.3% (n = 300,000) | BacTiter-Glo, 6 h | inhibition, % at 7.5 µM;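 active = mean replicate score, as percent of positive control median, at least 50; inconclusive = mean below 50 but one replicate at or above 50; inactive = mean and every replicate below 50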;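 also: strain carries kanamycin resistance gene driven by streptokinase promoter and grows in 40 µg/ml kanamycin; loss of luminescence reflects streptokinase promoter inhibition or plain growth inhibition; 0% = median of DMSO wells and 100% = positive control at its reference dose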
CSC inhib: blocks cancer stem cells | cancer stem cell-like cells viability, luminescence | inhibition, % at 7.5 µM | actives 1.1% (n = 300,000) | AID 2717; in the data active = inhibition above about 75%; inconclusive = no clear call, values can overlap the other calls; tested in HMLE shEcad cells
Mdm2 MdmX conf: confirmation of human Mdm2/MdmX interaction inhibitors; shares compounds with Mdm2 MdmX PPI; Mdm2-MdmX binding, luminescent assay; inhibition, % at 8 µM; actives 55% (n = 10,000); AID 489028; in the data active = inhibition above about 40%
FLuc counter: inhibits full-length luciferase, flagging false Mdm2/MdmX hits. shares compounds with Mdm2 MdmX PPI. SaOS-2 full-length luciferase counterscreen, luminescence. inhibition, % at 8 µM. actives 77% (n = 6,200). AID 504607;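 active = mean inhibition at 8 µM reaching about 37%, which flags the compound as non-specific, limit read from the data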;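 also: p53-null SaOS-2 cells with luciferase driven by a doxycycline-inducible promoter; compound on cells about two nights before reading with doxycycline added after day one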
The depositor's hits bear a star; ? = inconclusive; nt = no result given. Hits are enriched below; roughly 4.8% of the tested compounds scored in any of these assays.

SMILES | Beta apoptosis | UPR XBP1 act | UPR CHOP act | Mdm2 MdmX PPI | SKKanGAS inh | CSC inhib | Mdm2 MdmX conf | others
N=c1c2ccccc2nc2n1CCCCCCCCCCC2 | 97* | -2 | 0 | 59* | -1 | 36 | 24
NNc1nc2sc3c(c2c(=O)n1C1CCCCC1)CCN(Cc1ccccc1)C3 | -7 | 2 | -2 | 55* | 10 | 48 | 8
Cc1ccc(SCCc2cc[n+](CC(=O)c3ccccc3)cc2)cc1 | -12 | 2 | 0 | 4 | 8 | 26 | nt
O=C1CC(N(CCc2ccccc2)C(=S)Nc2ccccc2)C(=O)N1c1ccc(F)cc1 (stereo not drawn) | 13 | -6 | 0 | 12 | 23 | 38 | nt
COc1cccc(-c2nnc3n2N=C(C(C)(C)C)CS3)c1 | -48 | -2 | -5 | 85* | -17 | -17 | 99* | FLuc counter=51*
COc1cc(/C=N/N2CCN(Cc3ccccc3)CC2)cc(OC)c1OC(C)=O | -3 | -4 | 2 | 16 | -6 | -19 | nt
CCOC(=O)c1c(-c2ccc(F)cc2)csc1NC(=O)c1c(-c2ccccc2)noc1C | 5 | 3 | 3 | 85* | 11 | 21 | 50* | FLuc counter=48*
CC(=O)c1c(C)oc2ccc(N(C(C)=O)S(=O)(=O)c3ccc(Cl)c([N+](=O)[O-])c3)cc12 | -9 | -5 | 0 | 98* | 9 | 35 | 95* | FLuc counter=57*
CCOC1=NN(c2ncc(C(F)(F)F)cc2Cl)C(=O)/C1=C/N(C)C | -7 | -6 | 0 | 70* | 0 | -5 | -7
C[C@@H]1CC=C[C@@H]2[C@H]1C(=O)N(Cc1ccccc1)[C@H]2c1cccc(Br)c1 | nt | -2 | 2 | 65* | nt | nt | 11
O=C(NCc1cccnc1)c1ccc(NS(=O)(=O)c2ccccc2)cc1 | -3 | -7 | 3 | 10 | 2 | -1 | nt
COc1cccc(-c2nnc(NC(=O)c3ccc(Cl)s3)o2)c1 | nt | 5 | 1 | 61* | 96* | 51 | 17
Cc1ccc(OC(=O)c2ccc([N+](=O)[O-])cc2Cl)cn1 | -2 | -6 | -1 | -2 | -1 | -5 | nt
CC(=O)Nc1nnc(-c2ccccn2)o1 | -3 | -3 | -1 | -52 | -2 | -7 | nt
CCN(CC)CCNC(=O)c1ccc(NC(=O)c2cccc(S(=O)(=O)N3c4ccccc4CC3C)c2)cc1 (stereo not drawn) | -5 | 0 | 1 | 80* | 0 | 22 | 27
COc1cc2c(c(OC)c1OC)-c1c(cc(OC)c(OC)c1OC)C[C@](C)(O)[C@@H](C)C2 | 3 | -1 | 0 | 3 | -2 | -3 | nt
CCOC(=O)c1sc(NC(=O)c2cccs2)cc1C | 14 | 2 | 4 | -126 | 1 | -8 | nt
Cc1nn(CC(=O)NCCCN2CCCCC2)c(=O)c2cc(-c3ccccc3)nn12 | 0 | -3 | -2 | 17 | -1 | 3 | nt
Cc1cccc(CNC(=O)CCc2nnc(C3CCCCC3)o2)c1 | -7 | -1 | 1 | -32 | 14 | 1 | nt
CCSc1nnc(NC(=O)c2nc(S(=O)(=O)Cc3ccc(F)cc3)ncc2Cl)s1 | -29 | -8 | 25 | 69* | -5 | 103* | 26
c1ccc(CNc2ncnc3c2cnn3Cc2ccccc2)cc1 | 24 | 3 | -2 | 58* | -6 | 48 | 55* | FLuc counter=70*
COc1ccc(-c2oc3cc(OC)c(O)c(OC)c3c(=O)c2OC)cc1O | 11 | 5 | 2 | 64* | 0 | 0 | 42* | FLuc counter=28
O=C(NC(NC(=S)Nc1c(Cl)cccc1Cl)C(Cl)(Cl)Cl)c1cccc([N+](=O)[O-])c1 (stereo not drawn) | 27 | 2 | 14 | 58* | 44 | 51 | 50* | FLuc counter=76*
C=CC[C@H](CC(=O)N(CCO)Cc1ccccc1)C(=O)N[C@H](C)COC(=O)[C@@H](CC=C)CC(=O)OC(C)(C)C | -4 | -2 | 2 | -5 | nt | -17 | nt
Cc1ccc(CN(C(=O)COc2cccc(C)c2C)C2CCS(=O)(=O)C2)o1 (stereo not drawn) | 0 | -1 | 1 | 19 | -2 | -12 | nt
SMILES | Beta apoptosis | UPR XBP1 act | UPR CHOP act | Mdm2 MdmX PPI | SKKanGAS inh | CSC inhib | Mdm2 MdmX conf | others
CCN(CC)CCSc1nc2ccccc2c(=S)n1-c1ccccc1 | 16 | 4 | 0 | 51* | -7 | 19 | 34 | FLuc counter=94*
CN1C(=O)C(c2ccccc2[N+](=O)[O-])C(=O)c2ccccc21 (stereo not drawn) | -3 | 1 | -1 | 24 | -4 | -8 | nt
CC(C)(C)c1ccc(OC(=O)c2cccnc2)cc1 | nt | 3 | 1 | 22 | -5 | -11 | nt
COc1ccc(NC(=O)Nc2ccccc2OC)cc1 | 7 | 2 | 4 | -27 | 3 | -20 | nt
CN(C(=O)c1ccc(NC(=O)C2CCCN(C(=O)OC(C)(C)C)C2)cc1)C1CC1 (stereo not drawn) | 1 | -2 | -2 | 16 | nt | -16 | nt
O=C(C[C@H]1C/C=C\CC[C@H](Cc2ccc(F)cc2)C(=O)OC[C@H]2CCCN2C1=O)N[C@@H](CO)Cc1ccccc1 | 6 | -1 | 3 | 15 | nt | -9 | nt
COc1ccc(OC)c(/C=C/C(=O)c2ccc3c(c2)OCCO3)c1 | -15 | -1 | 9 | 76* | 16 | 61 | 16
C[C@H](CO)N1C[C@H](C)[C@@H](CN(C)S(=O)(=O)c2cccs2)Oc2c(NS(=O)(=O)c3cn(C)cn3)cccc2C1=O | -11 | -2 | -2 | 15 | nt | -10 | nt
COC(=O)c1c(-c2ccc(OC)cc2)sc2ccc(N3CCOCC3)cc12 | 8 | 20 | 5 | 57* | nt | 43 | -13
COc1cc(OC)c(OC)cc1CCC(C)NC(=O)Cc1ccccc1 (stereo not drawn) | -6 | -4 | 4 | 17 | -1 | -1 | nt
Cc1ccc(S(C)(=O)=O)cc1C(=O)OCC(=O)N1CCCC1=O | nt | 0 | 4 | 20 | nt | nt | nt
CC(C)n1cnnc1SCC(=O)Nc1cccnc1Cl | -1 | -2 | -1 | 20 | nt | 3 | nt
Cc1ccc(-c2nnn(CC(=O)N(CC(=O)NC3CCCC3)c3ccc(F)c(Cl)c3)n2)o1 | 9 | -1 | -1 | 60* | 8 | nt | 15
COc1cccc(C=O)c1OCCCOc1cccc2cccnc12 | -3 | 1 | 4 | -13 | 0 | 37 | nt
